In ChEMBL document CHEMBL2429859, “Inhibiting aberrant signal transducer and activator of transcription protein activation with tetrapodal, small molecule Src homology 2 domain binders: promising agents against multiple myeloma” (J Med Chem, 2013):
Values belong to the molecule of their own block, whether it stands above or below them. Calls of active or inactive are those of the source. No cut-off for these calls is given here.

Columns and labels:
[1] = molecular target: T1, Signal transducer and activator of transcription 3 (Homo sapiens, UniProt P40763); test: Inhibition of Stat3 in human JJN-3 cells assessed as downregulation of BCL-xL protein expression; format: cell-based
Procedure, shortened: (§1)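 Treated cells were washed in cold PBS and lysed 30 min on ice in Tris-HCl pH 7.4/NaCl/EDTA/1% NP-40 with PMSF, vanadate and protease inhibitors. Lysates were Bradford-normalized, and 10-30 µg protein was run on 7-10% SDS-PAGE and transferred to PVDF. Blots were blocked in 5% BSA/TBST, probed overnight at 4 °C, then with HRP secondary, and detected by ECL.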

[2] = molecular target: T1, Signal transducer and activator of transcription 3; test: Inhibition of Stat3-mediated luciferase expression in human XG6 cells at 15 to 30 uM after 6 hrs relative to control; format: cell-based
Procedure, shortened: (§2)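 Myeloma cells stably carried a Stat3-driven firefly luciferase reporter (puromycin-selected) and a CMV-driven Renilla luciferase internal control (hygromycin-selected), each selected for 2 weeks. After drug treatment, dual luciferase activity was read as relative luciferase units, firefly/Renilla.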

RPMI-8226 [3] = test: Induction of apoptosis in human RPMI8226 cells at 10 to 20 uM by annexin V/propidium iodide staining-based flow cytometric analysis; format: functional, cell-based; settings: TDE = time-dependent effect
Procedure, shortened: (§3)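 Apoptosis was measured by flow cytometry of Annexin V and propidium iodide staining. Viable, early apoptotic and late apoptotic cells were scored by quadrant, with time points at 24 and 48 h.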

[4] = molecular target: Tyrosine-protein kinase JAK1 (Homo sapiens) (UniProt P23458); test: Inhibition of JAK1 (unknown origin) assessed as residual activity at 5 uM relative to control
Procedure, shortened: (§4)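 Kinase profiling used a KinomeScan at 5 µM across 132 kinases, including 37 with SH2 domains.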

[5] = Cytotoxicity against BMNC isolated from multiple myeloma patient assessed as inhibition of hematopoietic progenitor colony formation at 30 uM; settings: human
JJN-3 [6] = test: Induction of apoptosis in human JJN-3 cells at 10 to 20 uM by annexin V/propidium iodide staining-based flow cytometric analysis; format: functional, cell-based; procedure, shortened: as §3
[7] = molecular target: T1, Signal transducer and activator of transcription 3; test: Inhibition of Stat3-mediated luciferase expression in human 8226 cells at 15 to 30 uM after 6 hrs relative to control; format: cell-based; procedure, shortened: as §2
[8] = molecular target: Tyrosine-protein kinase JAK2 (Homo sapiens) (UniProt O60674); test: Inhibition of JAK2 JH1 domain (unknown origin) assessed as residual activity at 5 uM relative to control; procedure, shortened: as §4
JJN-3 [9] = test: Cytotoxicity against human JJN-3 cells assessed as inhibition of cell viability after 72 hrs by MTT assay; format: functional, cell-based
Procedure, shortened: (§5)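 Myeloma lines were seeded at 1-3 x 10^4 cells per well onto compound or vehicle, in triplicate, and cultured 72 h at 37 °C in 5% CO2. Viability was measured colorimetrically by MTT assay relative to DMSO control. EC50 was fitted to a standard dose-response curve where applicable.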

[10] = molecular target: T2, Signal transducer and activator of transcription 5A (Homo sapiens) (UniProt P42229); test: Inhibition of GM-CSF-induced Stat5 phosphorylation in serum-starved human U937 cells at 10 to 20 uM incubated for 4 hrs prior to GM-CSF induction measured after 15 mins by phopsho-flow cytometric analysis; format: cell-based; settings: U-937
T2 sequence (whole entry): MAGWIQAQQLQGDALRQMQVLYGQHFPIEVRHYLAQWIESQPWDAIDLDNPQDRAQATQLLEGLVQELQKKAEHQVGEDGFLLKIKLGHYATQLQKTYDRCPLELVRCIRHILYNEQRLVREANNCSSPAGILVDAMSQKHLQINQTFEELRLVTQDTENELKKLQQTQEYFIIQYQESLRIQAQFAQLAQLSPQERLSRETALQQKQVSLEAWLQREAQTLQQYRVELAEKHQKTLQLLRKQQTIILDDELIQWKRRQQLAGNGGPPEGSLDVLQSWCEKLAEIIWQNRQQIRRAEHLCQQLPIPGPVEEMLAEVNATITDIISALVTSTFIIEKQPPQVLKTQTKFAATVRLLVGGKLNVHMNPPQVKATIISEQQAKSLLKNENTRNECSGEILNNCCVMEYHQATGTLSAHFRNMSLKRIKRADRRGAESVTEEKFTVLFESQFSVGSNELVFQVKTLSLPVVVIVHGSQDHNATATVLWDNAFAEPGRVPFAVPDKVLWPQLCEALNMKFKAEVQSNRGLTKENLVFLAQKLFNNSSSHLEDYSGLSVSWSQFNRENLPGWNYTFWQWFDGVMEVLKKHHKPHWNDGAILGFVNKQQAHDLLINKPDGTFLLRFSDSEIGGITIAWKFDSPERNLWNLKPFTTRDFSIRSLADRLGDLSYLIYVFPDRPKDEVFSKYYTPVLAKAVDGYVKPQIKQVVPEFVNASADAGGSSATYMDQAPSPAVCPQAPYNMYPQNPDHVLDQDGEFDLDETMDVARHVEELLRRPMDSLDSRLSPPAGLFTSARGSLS
Procedure, shortened: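 Serum-starved U937 cells were pretreated with compound for 4 h, then stimulated 15 min with IL-6 (Stat3), GM-CSF (Stat5) or IFN (Stat1). Phosphorylation of each STAT was quantified by phospho-flow cytometry.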

[11] = molecular target: T1, Signal transducer and activator of transcription 3; test: Inhibition of Stat3 in human JJN-3 cells assessed as downregulation of survivin protein expression; format: cell-based; procedure, shortened: as §1
MM1.S = test: Cytotoxicity against human MM1S cells assessed as inhibition of cell viability after 72 hrs by MTT assay; format: functional, cell-based; procedure, shortened: as §5
XG6 [12] = test: Induction of apoptosis in human XG6 cells at 10 to 20 uM by annexin V/propidium iodide staining-based flow cytometric analysis; format: functional, cell-based; procedure, shortened: as §3
JJN-3 [13] = test: Induction of apoptosis in human JJN-3 cells assessed as induction of PARP cleavage at 10 to 30 uM by Western blot analysis; format: functional, cell-based; procedure, shortened: as §1
JJN-3 [14] = test: Inhibition of total Stat3 level in human JJN-3 cells at 10 to 30 uM after 6 hrs by Western blot analysis; format: functional, cell-based; procedure, shortened: as §1
[15] = Cytotoxicity against CD138-negative BMNC isolated from multiple myeloma patient assessed as cell viability at > 20 uM; settings: human
Procedure, shortened: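 Bone marrow mononuclear cells were isolated by Ficoll-Paque separation from 6 myeloma patient aspirates, cultured, and treated with compound. Cells were stained for CD138 and Annexin V, and the decrease in CD138+ (myeloma) and CD138- (non-myeloma) populations was reported.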

RPMI-8226 [16] = test: Induction of apoptosis in human RPMI8226 cells at 10 to 15 uM by annexin V/propidium iodide staining-based flow cytometric analysis; format: functional, cell-based; settings: TDE = time-dependent effect; procedure, shortened: as §3
JJN-3 [17] = test: Inhibition of total Stat3 level in human JJN-3 cells at 5 to 10 uM after 6 hrs by Western blot analysis; format: functional, cell-based; procedure, shortened: as §1
XG6 [18] = test: Induction of apoptosis in human XG6 cells at 10 to 15 uM by annexin V/propidium iodide staining-based flow cytometric analysis; format: functional, cell-based; procedure, shortened: as §3
RPMI-8226 [19] = test: Cytotoxicity against human RPMI8226 cells assessed as cell viability at 7.5 uM after 72 hrs by MTT assay; format: functional, cell-based; procedure, shortened: as §5
[20] = molecular target: T1, Signal transducer and activator of transcription 3; test: Inhibition of Stat3-mediated luciferase expression in human XG6 cells at 7.5 to 15 uM after 6 hrs relative to control; format: cell-based; procedure, shortened: as §2
[21] = molecular target: T1, Signal transducer and activator of transcription 3; test: Inhibition of Stat3-mediated luciferase expression in human 8226 cells at 7.5 to 15 uM after 6 hrs relative to control; format: cell-based; procedure, shortened: as §2
JJN-3 [22] = test: Induction of apoptosis in human JJN-3 cells at 10 to 15 uM by annexin V/propidium iodide staining-based flow cytometric analysis; format: functional, cell-based; procedure, shortened: as §3

T1 sequence (P40763 whole entry): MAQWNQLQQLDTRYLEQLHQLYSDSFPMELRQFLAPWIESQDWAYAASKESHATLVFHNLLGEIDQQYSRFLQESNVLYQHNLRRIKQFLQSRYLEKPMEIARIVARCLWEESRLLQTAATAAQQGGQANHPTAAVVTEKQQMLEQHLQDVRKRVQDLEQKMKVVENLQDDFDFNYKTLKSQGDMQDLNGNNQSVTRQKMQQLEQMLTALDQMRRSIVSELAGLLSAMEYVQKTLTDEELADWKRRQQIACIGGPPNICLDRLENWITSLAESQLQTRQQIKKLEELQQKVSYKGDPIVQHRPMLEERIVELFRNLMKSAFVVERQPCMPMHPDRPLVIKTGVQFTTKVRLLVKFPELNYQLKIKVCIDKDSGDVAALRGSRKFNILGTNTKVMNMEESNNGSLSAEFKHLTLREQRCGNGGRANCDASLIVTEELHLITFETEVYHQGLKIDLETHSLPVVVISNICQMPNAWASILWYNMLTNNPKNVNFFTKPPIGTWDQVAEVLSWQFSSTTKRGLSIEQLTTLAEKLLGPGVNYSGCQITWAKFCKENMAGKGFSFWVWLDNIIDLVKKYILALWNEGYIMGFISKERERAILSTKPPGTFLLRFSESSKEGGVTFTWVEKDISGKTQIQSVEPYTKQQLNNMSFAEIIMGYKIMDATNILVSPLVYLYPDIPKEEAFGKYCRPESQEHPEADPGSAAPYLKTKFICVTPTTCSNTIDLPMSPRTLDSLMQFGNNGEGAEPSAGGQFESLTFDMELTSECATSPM
Tyrosine-protein kinase JAK1 (Homo sapiens), sequence (P23458 whole entry, the tested form may be a part): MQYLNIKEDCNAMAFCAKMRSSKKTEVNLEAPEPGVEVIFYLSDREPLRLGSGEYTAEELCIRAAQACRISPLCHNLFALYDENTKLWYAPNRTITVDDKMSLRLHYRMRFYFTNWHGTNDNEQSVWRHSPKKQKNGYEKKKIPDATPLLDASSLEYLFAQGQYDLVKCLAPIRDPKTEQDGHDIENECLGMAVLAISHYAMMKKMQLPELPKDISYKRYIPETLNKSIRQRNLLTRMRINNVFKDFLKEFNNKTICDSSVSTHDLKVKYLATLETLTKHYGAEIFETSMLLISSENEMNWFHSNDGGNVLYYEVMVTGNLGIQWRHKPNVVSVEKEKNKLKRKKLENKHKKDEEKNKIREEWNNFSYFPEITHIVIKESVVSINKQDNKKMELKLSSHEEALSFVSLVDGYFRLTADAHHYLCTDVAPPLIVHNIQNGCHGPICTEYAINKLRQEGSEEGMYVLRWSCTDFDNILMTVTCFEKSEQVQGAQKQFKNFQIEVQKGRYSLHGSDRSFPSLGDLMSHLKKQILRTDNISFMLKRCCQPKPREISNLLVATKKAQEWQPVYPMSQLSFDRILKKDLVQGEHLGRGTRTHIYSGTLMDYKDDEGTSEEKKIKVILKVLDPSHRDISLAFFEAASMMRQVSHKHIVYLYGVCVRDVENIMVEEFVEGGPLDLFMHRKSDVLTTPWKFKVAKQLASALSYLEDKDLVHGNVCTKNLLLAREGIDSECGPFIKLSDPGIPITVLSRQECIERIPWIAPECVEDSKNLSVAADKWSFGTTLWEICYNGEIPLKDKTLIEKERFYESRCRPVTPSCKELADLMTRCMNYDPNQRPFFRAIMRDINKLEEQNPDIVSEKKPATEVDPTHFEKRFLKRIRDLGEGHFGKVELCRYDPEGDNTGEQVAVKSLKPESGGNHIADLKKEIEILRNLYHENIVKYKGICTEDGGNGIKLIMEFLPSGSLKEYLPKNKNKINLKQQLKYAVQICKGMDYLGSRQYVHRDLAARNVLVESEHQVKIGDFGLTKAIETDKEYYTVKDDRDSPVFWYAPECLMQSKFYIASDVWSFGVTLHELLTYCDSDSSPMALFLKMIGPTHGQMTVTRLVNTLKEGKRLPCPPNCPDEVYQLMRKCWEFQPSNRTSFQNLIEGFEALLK
Tyrosine-protein kinase JAK2 (Homo sapiens), sequence (O60674 whole entry, the tested form may be a part): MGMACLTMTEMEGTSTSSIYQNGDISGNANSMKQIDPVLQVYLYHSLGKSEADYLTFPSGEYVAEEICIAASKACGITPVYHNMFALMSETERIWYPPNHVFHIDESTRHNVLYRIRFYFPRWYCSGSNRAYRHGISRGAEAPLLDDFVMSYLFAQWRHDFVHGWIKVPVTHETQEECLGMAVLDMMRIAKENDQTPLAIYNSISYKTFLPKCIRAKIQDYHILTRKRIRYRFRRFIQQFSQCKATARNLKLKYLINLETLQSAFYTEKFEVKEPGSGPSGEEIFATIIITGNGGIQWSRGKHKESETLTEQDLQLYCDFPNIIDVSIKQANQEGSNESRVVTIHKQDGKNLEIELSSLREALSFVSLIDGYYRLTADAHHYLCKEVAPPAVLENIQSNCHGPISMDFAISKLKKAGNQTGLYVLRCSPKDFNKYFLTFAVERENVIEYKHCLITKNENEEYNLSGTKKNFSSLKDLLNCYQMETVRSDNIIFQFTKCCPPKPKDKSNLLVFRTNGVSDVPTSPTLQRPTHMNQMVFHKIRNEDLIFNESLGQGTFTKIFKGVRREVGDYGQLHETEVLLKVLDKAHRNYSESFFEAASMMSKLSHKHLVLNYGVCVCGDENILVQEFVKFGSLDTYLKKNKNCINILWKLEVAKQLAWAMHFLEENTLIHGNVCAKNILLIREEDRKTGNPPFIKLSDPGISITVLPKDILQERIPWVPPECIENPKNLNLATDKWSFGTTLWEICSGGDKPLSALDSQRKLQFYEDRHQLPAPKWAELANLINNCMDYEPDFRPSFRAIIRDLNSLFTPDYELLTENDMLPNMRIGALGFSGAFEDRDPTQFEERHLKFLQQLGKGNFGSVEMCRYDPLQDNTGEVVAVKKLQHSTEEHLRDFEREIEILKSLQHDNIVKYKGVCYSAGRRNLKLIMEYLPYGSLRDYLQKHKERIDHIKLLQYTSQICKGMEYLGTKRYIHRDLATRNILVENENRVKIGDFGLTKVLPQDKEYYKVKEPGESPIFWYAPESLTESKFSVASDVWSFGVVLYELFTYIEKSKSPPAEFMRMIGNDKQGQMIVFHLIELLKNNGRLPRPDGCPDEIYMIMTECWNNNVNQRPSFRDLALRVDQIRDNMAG

inhibition [1]: inactive | inhibition [2]: 50% | Activity [4]: 84% | inhibition [7]: 50% | Activity [8]: 84% | inhibition [10]: Active
SMILES: Cc1ccc(S(=O)(=O)N(CC(=O)N(Cc2ccc(C3CCCCC3)cc2)c2ccc(C(=O)O)c(O)c2)Cc2ccccc2C(F)(F)F)cc1
Activity (RPMI-8226 [3]): tde | Activity [5]: Non-toxic | Activity (JJN-3 [6]): Active | inhibition (JJN-3 [9]): Dose-dependent effect | inhibition [11]: inactive | inhibition (MM1.S): Dose-dependent effect | Activity (XG6 [12]): Active | Activity (JJN-3 [13]): Active | inhibition (JJN-3 [14]): inactive | Activity [15]: Non-toxic

inhibition [1]: inactive | inhibition [10]: Active | inhibition [20]: 50% | inhibition [21]: 50%
SMILES: O=C(O)c1ccc(N(Cc2ccc(C3CCCCC3)cc2)C(=O)CN(Cc2ccccc2C(F)(F)F)S(=O)(=O)c2c(F)c(F)c(F)c(F)c2F)cc1O
Activity (RPMI-8226 [16]): tde | inhibition (JJN-3 [17]): inactive | Activity (XG6 [18]): Active | Activity (RPMI-8226 [19]): Active | inhibition (JJN-3 [9]): Dose-dependent effect | inhibition [11]: inactive | inhibition (MM1.S): Dose-dependent effect | Activity (JJN-3 [22]): Active
